Apaf-1 inh: blocks human Apaf-1 apoptosome activity | O14727 | reconstituted apoptosome caspase-3 activity, DEVD-Rh110 fluorescence | inhibition, % at 20 µM | actives 0.71% (n = 330,000) | AID 489030; active means inhibition of at least 40% at 20 µM
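Material: cell-free apoptosome with Apaf-1, procaspase-3 and caspase-9; Buffer or medium: Hepes pH 7.5 with detergent and BSA; Reagent: cytochrome c trigger plus (Z-DEVD)2-Rh110 caspase-3 substrate; Times: compound with Apaf-1, dATP, procaspase-3 30 min, then 50 min reaction, room temperature; Technique: Rh110 fluorescence intensity.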
UBC9 SUMO inh: blocks human SUMOylation mediated by UBC9; inhibition, % at 35 µM; P63279; actives 0.36% (n = 290,000); HTRF SUMOylation assay, SAE1/SAE2 + UBC9, in vitro; in the data active means inhibition above about 50%, passing the limit was not always enough
Target sequence (P63279 whole entry, looked up): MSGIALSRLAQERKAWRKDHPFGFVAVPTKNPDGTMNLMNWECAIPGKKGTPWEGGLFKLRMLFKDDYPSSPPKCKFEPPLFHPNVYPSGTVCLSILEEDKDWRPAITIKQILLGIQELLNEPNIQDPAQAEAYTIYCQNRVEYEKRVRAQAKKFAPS
GSTO1 inh: blocks human GSTO1 in RBBP9 counter-screen; P78417; AID 1974; recombinant GSTO1, activity-based probe fluorescence polarization; actives 1.1% (n = 300,000); inhibition, % at 5.96 µM;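 active means inhibition above the campaign mean inhibition plus 3 SD, cut at about 35% in these data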
Target sequence (P78417 whole entry, looked up): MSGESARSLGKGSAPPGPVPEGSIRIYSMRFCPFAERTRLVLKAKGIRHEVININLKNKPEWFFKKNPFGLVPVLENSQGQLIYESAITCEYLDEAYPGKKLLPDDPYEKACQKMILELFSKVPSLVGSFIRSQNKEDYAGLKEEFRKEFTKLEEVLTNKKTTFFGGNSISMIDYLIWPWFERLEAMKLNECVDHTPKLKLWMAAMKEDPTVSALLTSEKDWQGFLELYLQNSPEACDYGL
Redox H2O2 prof: compounds producing H2O2 with reducing agent – biochemical, NIH compound library profiling, artefact control for MLSCN library redox annotation, primary screen; activation, % at 10 µM; AID 878; actives 0.03% (n = 200,000); DTT-dependent redox cycling H2O2, phenol red/HRP absorbance; 100% = 100 µM peroxide control, 0% = buffer;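 active means activation of at least 50% relative to the plate's high and low controls in the primary single-dose screen; inactive means activation below 50%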;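 further: compound incubated with DTT at 0.8 mM final as the reducing agent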
HKDC1 inhibitor: blocks human hexokinase HKDC1 activity | inhibition, % at 20 µM | AID 493160 | recombinant HKDC1, G6PDH/diaphorase resazurin coupled fluorescence | Q2TB90 | actives 0.16% (n = 340,000);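 active means inhibition above about 35% when tested at 20 µM, limit read from the data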
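Material: recombinant HKDC1 hexokinase; Amount: HKDC1 at 5 µg/mL; Medium: Tris pH 8.0 buffer with MgCl2, Tween-20, BSA, BME; Schedule: 90 min reaction incubation at room temperature, dark; Technique: coupled resazurin fluorescence, excitation 525 nm, emission 613 nm.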
Of the large screens only hits and unclear results are named; the others gave an inactive call. Shown are actives, neighbours in structure and some others; about 1.4% of the full set was active somewhere.

Nc1c(C(=O)NCc2ccco2)c2nc3ccccc3nc2n1CCc1ccccc1	UBC9 SUMO inh 99 (no result: Apaf-1 inh, GSTO1 inh)
CN1C(=O)NC(c2ccccc2[N+](=O)[O-])C2=C1CC(C)(C)CC2=O (configuration not stated)	none (no result: Redox H2O2 prof)
COc1ccc(NC(=O)CCc2nnc3ccc(N4CCC(C)CC4)nn23)cc1OC	none (no result: Redox H2O2 prof)
Cc1ccc(S(=O)(=O)NC(CCC(N)=O)C(=O)NCc2ccc3c(c2)OCO3)c(C)c1 (configuration not stated)	none (no result: UBC9 SUMO inh, GSTO1 inh, Redox H2O2 prof)
O=C1c2ccccc2-c2nccnc21	none
CN(C)/C=N/c1nc2nccc(-c3cccnc3)n2n1	UBC9 SUMO inh 65
NC(=O)c1sc2nc(-c3cccnc3)ccc2c1N	none (no result: Redox H2O2 prof)
CC1CCCN(CC(=O)Nc2cc(S(=O)(=O)N3CCOCC3)ccc2N2CCCC2)C1 (configuration not stated)	none (no result: UBC9 SUMO inh, GSTO1 inh, Redox H2O2 prof)
O=C(NC1CCCCCC1)C1CC(=O)N(c2ccc(Cl)cc2)C1 (configuration not stated)	none (no result: Redox H2O2 prof)
Cn1c(N)c(C(=O)CSc2nn(-c3ccccc3)c(=S)s2)c(=O)n(C)c1=O	none (no result: UBC9 SUMO inh, GSTO1 inh, Redox H2O2 prof)
CCn1c(SCc2nc3sc(C(=O)O)c(C)c3c(=O)[nH]2)nc2ccccc21	UBC9 SUMO inh 55
O=C(NCC1CCCO1)c1ccc2[nH]c3c(c2c1)CCCC3 (configuration not stated)	none (no result: UBC9 SUMO inh, GSTO1 inh, Redox H2O2 prof)
Cc1ccc(N(CCC(=O)O)S(=O)(=O)c2ccc(C)cc2)cc1	none
O=C(COC(=O)c1cc(S(=O)(=O)Nc2ccccc2Cl)ccc1O)Nc1ccc(F)c(F)c1F	none (no result: UBC9 SUMO inh, GSTO1 inh, Redox H2O2 prof)
NC(=O)c1sc2nc(-c3ccco3)ccc2c1N	UBC9 SUMO inh 76
O=C(O)c1cc(N=Nc2c(O)ccc3ccccc23)cc(C(=O)O)c1	none (no result: Apaf-1 inh, GSTO1 inh)
CCN(CC)c1ccc(N=Cc2ccc(N(CC)CC)cc2O)cc1	GSTO1 inh 57
O=C(CNc1cccc2ccccc12)N/N=C/C=C/c1ccco1	UBC9 SUMO inh 98
Cc1oc(-c2ccc(Cl)cc2)cc1-c1nn2c(-c3ccoc3C)nnc2s1	UBC9 SUMO inh 60
Cc1cc(SCC(=O)OC/C(O)=C(\C#N)c2nc3ccccc3[nH]2)c(C)cc1Br	UBC9 SUMO inh 54.7
COc1ccc(N2CCN(C(=O)c3ccccc3NC(=O)c3ccccc3)CC2)cc1	none (no result: Redox H2O2 prof)
Cn1c(C(=O)N2CCN(C(=O)c3ccco3)CC2)cc2c(=O)n3ccccc3nc21	UBC9 SUMO inh 58
CC(C)c1ccc(-n2nc3ccc(N)cc3n2)cc1	Apaf-1 inh 63.1
COc1cc2c(cc1OC)C(SC)=NC1(CCCC1)C2	none
Cc1cc(C)cc(N=Cc2ccc([N+](=O)[O-])s2)c1	GSTO1 inh 36
CN1CCCc2cc3c(C(F)(F)F)cc(=O)oc3nc21	UBC9 SUMO inh 62.0
COc1ccc(N=C2C(=Nc3ccc(OC)cc3)N(c3ccc(OC)cc3)C(=S)N2C)cc1	none
Oc1[nH]c2ccccc2c1N=NC(=S)N1CCOCC1	GSTO1 inh 36 (no result: Redox H2O2 prof)
CCN(CC)CCN(C(=O)c1ccc2c(c1)CCCC2)c1nc2cc(OC)c(OC)cc2s1	Apaf-1 inh 48 (no result: Redox H2O2 prof)
Cc1ccccc1C1CC(=O)Oc2cc(O)ccc21 (configuration not stated)	none (no result: UBC9 SUMO inh, GSTO1 inh, Redox H2O2 prof)
O=C(CSc1ccccn1)Nc1ccc2c(c1)C(=O)c1ccccc1C2=O	none (no result: Apaf-1 inh)
CCn1c(SCC(=O)NNC(=S)Nc2ccc(C)cc2)nnc1-c1ccc(Cl)cc1	GSTO1 inh 35
Cc1cc(/C=N/n2c(COc3ccccc3)nc3ccccc3c2=O)c(O)c([N+](=O)[O-])c1	UBC9 SUMO inh 93
CC(=O)N(c1ccccc1C)C1CCCC1	none
CC(=O)c1cccc(Nc2nc(N3CCOCC3)nc(N3CCOCC3)n2)c1	none (no result: Redox H2O2 prof)
Cc1cn([C@H](C(=O)NCCCCCCCCCCC(=O)N2CCN(C(=O)OC(C)(C)C)CC2)[C@@H](C)O)nn1	none (no result: UBC9 SUMO inh, Redox H2O2 prof)
CCCCNC(=O)C(C1CCCCC1)N(CCN(C)C)C(=O)CCCN1C(=O)NC(c2ccc(-c3ccccc3)cc2)C(C(=O)OCc2ccccc2)=C1C (configuration not stated)	Apaf-1 inh 64 (no result: UBC9 SUMO inh, GSTO1 inh, Redox H2O2 prof)
O=C(O)O	none (no result: Apaf-1 inh, GSTO1 inh, HKDC1 inhibitor)
CCOc1ccc(NC(=O)COC(=O)CCC(=O)c2cccs2)cc1	none (no result: UBC9 SUMO inh, GSTO1 inh, Redox H2O2 prof)
O=C1c2ccccc2-c2c1nc1c([n+]2[O-])CCCC1	Apaf-1 inh 42
